# Source: PubChem (several laboratories)
# UBC9 SUMO inh = SUMOylation inhibition | P63279 | HTRF SUMOylation assay, SAE1/SAE2 + UBC9, in vitro | inhibition, % at 35 µM | 290,000 compounds, 0.36% hits | AID 2006; in the data active = inhibition above about 50%, passing the limit was not always enough
# Target sequence (P63279 whole entry, looked up): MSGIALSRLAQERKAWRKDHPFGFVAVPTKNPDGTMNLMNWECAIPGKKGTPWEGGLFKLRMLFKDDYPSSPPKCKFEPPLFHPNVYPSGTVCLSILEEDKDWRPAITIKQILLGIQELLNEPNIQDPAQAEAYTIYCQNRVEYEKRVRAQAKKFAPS
# ALR H2O2 inh = human ALR oxidase inhibition via reduced H2O2 | AID 485317 | inhibition, % (concentration not given with the values) | 290,000 compounds, 3.8% hits | purified ALR, DTT oxidation, H2O2 HRP-luminol luminescence | P55789;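 active = mean replicate inhibition above about 79%, with every replicate also reaching it, limit read from the data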
# Target sequence (P55789 whole entry, looked up): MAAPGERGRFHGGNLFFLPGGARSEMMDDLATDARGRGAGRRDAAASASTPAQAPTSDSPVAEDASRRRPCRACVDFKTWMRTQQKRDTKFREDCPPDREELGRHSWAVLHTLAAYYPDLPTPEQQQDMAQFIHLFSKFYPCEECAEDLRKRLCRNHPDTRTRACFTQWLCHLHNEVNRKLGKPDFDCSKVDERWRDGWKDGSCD
# RBBP9 inh = inhibitors of human serine hydrolase RBBP9; recombinant RBBP9, FP-Rh probe fluorescence polarization; inhibition, % at 7.94 µM; 220,000 compounds, 0.2% hits;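 active = inhibition above the campaign mean of all tested compounds plus 3 SD, cut at about 14% in these data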
#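 Test system: recombinant human RBBP9; Timing: 30 min then 45 min, 25 °C; Detection: fluorescence polarization; Control set: RBBP9 with DMSO as uninhibited control, no-protein wells as full inhibition; Compound dosing: one concentration, 7.94 µM nominal, 0.794% DMSO; Probe or stimulus: FP-Rh activity-based probe, 375 nM before mixing.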
# PREPL inh = inhibitors of human prolyl oligopeptidase-like enzyme PREPL | inhibition, % at 5.96 µM | AID 2751 | Q4J6C6 | recombinant PREPL, fluorescence polarization activity-based probe | 320,000 compounds, 0.68% hits; in the data active = inhibition above about 43%
# Rin1 Abl inh = blocks binding of human Rin1 to Abl | P00519+Q13671 | TR-FRET Rin1/Abl binding, biochemical | inhibition, % at 7.35 µM | 360,000 compounds, 0.4% hits | AID 588664; in the data active = inhibition above about 5%, passing the limit was not always enough
# UBC13 inh = human UBC13 polyubiquitination inhibition. AID 485273. inhibition, % at 20 µM. 330,000 compounds, 0.47% hits. P61088. UBC13 polyubiquitin chain formation, TR-FRET; in the data active = inhibition above about 45%, passing the limit was not always enough
# Target sequence (P61088 whole entry, looked up): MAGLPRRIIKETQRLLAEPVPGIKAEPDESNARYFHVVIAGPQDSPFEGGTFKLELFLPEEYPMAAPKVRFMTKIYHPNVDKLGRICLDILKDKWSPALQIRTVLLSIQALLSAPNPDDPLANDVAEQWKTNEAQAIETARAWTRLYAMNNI
# A number is an active result; i = inactive; ? = inconclusive; nt = no result shown. Rows were chosen to be rich in hits. Some 4.3% of all compounds tested hit in one or more screens of this group.
SMILES,UBC9 SUMO inh,ALR H2O2 inh,RBBP9 inh,PREPL inh,Rin1 Abl inh,UBC13 inh
Cc1ccc(-c2nnc(SCC(=O)NC3CCCC3)n2N)cc1,nt,nt,nt,i,i,i
Oc1cc(O)c2c(c1)O[C@H](c1ccc(O)c(O)c1)[C@H](O)C2,i,98.7,nt,i,i,i
COc1cc(/C=C/c2[nH]c(=O)[nH]c(=O)c2[N+](=O)[O-])cc(OC)c1O,i,95,nt,nt,i,i
N#Cc1c(SCc2ccccc2)nc(N2CCOCC2)c2c1CCCC2,i,i,i,i,i,i
O=C1CCCCN1CCc1c[nH]c2ccccc12,i,87,i,i,i,i
COc1cc(NC(=O)C2CC(c3c(F)cccc3Cl)=NO2)cc(OC)c1OC (stereo unspecified),i,i,nt,i,i,i
Nc1c(O)ccc2c1C(=O)c1ccccc1C2=O,i,98.7,i,i,nt,nt
COc1ccc2c(c1OC)C(=O)OC2Nc1nc(-c2cc3ccccc3oc2=O)cs1 (stereo unspecified),i,nt,i,i,i,i
COc1ccc(C(c2nnnn2C2CCCCC2)N2CCN(C/C=C/c3ccccc3)CC2)cc1 (stereo unspecified),nt,nt,nt,nt,i,nt
Cc1cc(NC(=O)c2cccs2)n(-c2ccccc2)n1,i,86,i,i,i,i
O=C(CC(Nc1ccccc1Cl)C(=O)O)c1ccccc1 (stereo unspecified),i,98,i,i,i,i
COc1ccccc1C(=O)Nc1ccc2nc(SCC(=O)N(C)C)sc2c1,i,100,i,i,i,i
CC(C)CCOC(=O)/C(=C/c1ccco1)NC(=O)/C=C/c1ccccc1,i,90,i,i,i,i
CC(=O)N1c2c(cc(Br)cc2S(=O)(=O)NCc2ccc3c(c2)OCO3)CC1C (stereo unspecified),92,nt,i,i,i,i
COc1ccc(Cn2c(-c3ccc(OC)cc3)nc3ccccc32)cc1,i,i,i,i,i,i
CCCCN(C(=O)Cc1coc2cc(C)c(C)cc12)c1c(N)n(Cc2ccccc2)c(=O)[nH]c1=O,nt,i,nt,i,i,i
O=C(c1c(F)cccc1F)N1CCN=C1SCc1ccccc1,i,i,i,i,i,i
COCCn1c(C)cc(/C=C(\C#N)C(=O)OCC(=O)N(C)c2c(N)n(Cc3ccccc3)c(=O)[nH]c2=O)c1C,nt,i,nt,i,i,i
CCN(CCCNC(=O)CC(C(=O)N1CCc2ccccc21)n1ccnc1)c1ccccc1 (stereo unspecified),i,99,i,i,i,i
CN1NC(=O)CC1c1ccccc1 (stereo unspecified),nt,nt,nt,nt,i,nt
O=C(Nc1ccc2c(c1)CCC2)c1ncoc1-c1ccccc1F,i,nt,nt,nt,i,i
COCCNC(=O)c1cc(S(=O)(=O)N(C)C2CCCCC2)ccc1Cl,nt,nt,nt,nt,i,nt
C=CC[n+]1c(-c2ccc(Cl)cc2Cl)csc1Nc1c(C)n(C)n(-c2ccccc2)c1=O,i,94,i,i,i,i
C#CCOCCOCCOCCNc1nc(N2CCN(C(=O)CCCCCCCCCCNC(=O)Cn3cc(C[C@@H](C)O)nn3)CC2)nc(N2CCN(C(=O)CCCCCCCCCCNC(=O)[C@H](CO)n3cc(CCCSC)nn3)CC2)n1,nt,i,nt,i,i,i
CC(C)COCC(O)CCC(=O)NNC(=S)Nc1ccccc1 (stereo unspecified),i,93,i,i,i,i
SMILES,UBC9 SUMO inh,ALR H2O2 inh,RBBP9 inh,PREPL inh,Rin1 Abl inh,UBC13 inh
CC1CCCN(C(=S)Nc2ccc(F)cc2)C1 (stereo unspecified),i,i,i,i,i,i
COc1ccc(N2CCN(C(=O)CCNS(=O)(=O)c3ccc(C)cc3)CC2)cc1,i,99,nt,i,i,i
Clc1ccc(-c2nc3ncccn3c2Nc2ccc3c(c2)OCCO3)cc1,i,i,i,i,i,i
Cc1ccc(-c2nc3ncccn3c2NC2CCCCC2)o1,i,99,i,i,i,i
C[C@@H](NCCCn1ccc(NC(=O)OCc2ccccc2)nc1=O)c1cccc2ccccc12,nt,nt,nt,nt,i,nt
COC(=O)c1c(C(=O)OC)c(-c2ccc(C)cc2)n2c1CS(=O)(=O)C2,i,i,i,i,i,i
O=C(C1CC1)N1CCN=C1SCc1cccc(C(F)(F)F)c1,i,?,i,i,i,i
Cc1n[nH]c(C)c1CCC(=O)N/N=C/C=C/c1ccccc1,i,i,i,i,i,i
CCCCN1C(=O)/C(=c2\sc3nc(=O)c(-c4ccccc4)nn3c2=O)c2ccccc21,i,96.8,i,i,i,i
O=C1Nc2ccc([N+](=O)[O-])cc2OC1CCN1CCN(c2ccccc2)CC1 (stereo unspecified),i,94,i,i,i,i
O=C(O)Cn1cc(/C=N/Nc2ccc([N+](=O)[O-])cn2)c2ccccc21,i,99,nt,nt,i,i
C#CCOCCOCCOCCNc1nc(N2CCN(C(=O)[C@H](Cc3ccc(O)cc3)n3cc([C@@H](N)C(C)CC)nn3)CC2)nc(N2CCN(C(=O)[C@H](CCCCN)n3cc([C@@H](N)CO)nn3)CC2)n1 (stereo partly specified),i,i,i,i,i,i
C#CCOCCOCCOCCNc1nc(N2CCN(C(=O)Cn3cc(CCCN=C(N)N)nn3)CC2)nc(N2CCN(C(=O)[C@H]([C@@H](C)CC)n3cc(CCCCN)nn3)CC2)n1,nt,nt,nt,i,i,i
CC(OC(=O)/C=C/c1ccc2ccccc2n1)C(=O)N(C)c1ccccc1 (stereo unspecified),nt,i,nt,i,i,i
CCN(CC(=O)Nc1ccc(OC)cc1)C(=O)c1cc(S(=O)(=O)N(C)C)ccc1N1CCCC1,nt,i,nt,i,i,i
O=C(/C=C1\SC(=O)NC1=O)Nc1ccc(F)cc1,i,97,i,i,i,i
CCc1cc2c(=O)n(-c3ccccc3)c(SCC(N)=O)nc2s1,i,i,nt,i,i,i
CC1CCN(c2ccc3nnc(CCC(=O)Nc4ccc(F)c(F)c4)n3n2)CC1,i,i,nt,i,i,?
Cn1c(SCC(=O)N2CCCCCC2)nc2c(c1=O)SCC2,i,i,nt,i,i,i
Cc1ccc(NC2CCCN(C(=O)CCn3nccc3C)C2)cc1C (stereo unspecified),i,99.4,nt,i,i,i
CC(C)CN(CC(C)C)S(=O)(=O)N1CCC(C(=O)NCc2ccc3c(c2)OCO3)CC1,i,i,i,i,i,i
O=C(NC(Cc1c[nH]c2ccccc12)C(=O)O)OCC1c2ccccc2-c2ccccc21 (stereo unspecified),nt,nt,nt,nt,i,nt
Cc1oc(-c2ccc(Cl)cc2)cc1-c1nn2c(-c3ccoc3C)nnc2s1,60.3,i,i,i,i,i
CCOC(=O)C1C(=O)CC(C)(O)C(C(=O)OCC)C1c1ccc(N(CC)CC)cc1 (stereo unspecified),i,98,i,i,i,i
Cc1cccc(C(=O)Nc2nnc(S(=O)(=O)N(C)Cc3ccco3)s2)c1,nt,94,nt,i,i,i
O=C(NCc1cccs1)c1cc(S(=O)(=O)N2CCOCC2)ccc1N1CCCC1,nt,nt,nt,i,i,i
CC(=O)Nc1ccc(S(=O)(=O)N[C@@H](C)C(=O)N2CCN(c3ccccn3)CC2)cc1,nt,99,nt,i,i,i
CCCCC(=O)NC(=S)NNC(=O)CCc1ccccc1,i,i,i,i,i,i
COc1ccc(-c2csc(Nc3ccc(S(=O)(=O)Nc4cc(C)on4)cc3)n2)cc1,i,98,i,i,i,i
CC(=O)c1ccc(S(=O)(=O)Nc2c(C)nn(C)c2C)cc1,nt,nt,nt,nt,i,i
